Tests used:
[1] = target: T1, Cyclooxygenase (Bos taurus) (UniProt O62664+O62698); test: Tested for Prostaglandin synthetase inhibition in Bovine seminal vesicle microsomes using Beckman liquid scintillation counter at 10 e-5 M; format: functional; conditions: Microsome
[2] = Lethal dose in mice determined by Litchfield and Wilcoxon methods after peroral administration.; format: toxicity, organism-based; conditions: mouse, in vivo, po
Outline: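 Median lethal dose found after oral dosing of mice, four mice per dose level, and calculated by the Litchfield–Wilcoxon method.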

Rattus norvegicus [3] = test: Percent inhibition of carrageenan paw edema in rat, administered orally at a dose of one tenth of oral lethal dose in mice; format: functional
Outline: (§1)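 1 h later, 0.1 mL of 1% carrageenan was injected into the right hind-paw plantar tissue. Paw swelling was measured by mercury-displacement plethysmometry 3 h after carrageenan, compared with controls.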

Rattus norvegicus [4] = test: Total score is the sum of scores obtained in the adjuvant arthritis, acute toxicity, carrageenan edema, and prostaglandin synthetase assay; format: functional
Rattus norvegicus [5] = species: Rattus norvegicus; test: Average percent inhibition (arthritis score=1) of the swelling of both injected and non injected paw was measured; […]; format: functional
[6] = target: T1, Cyclooxygenase (Bos taurus); test: Inhibition of prostaglandin synthetase in bovine seminal vesicle microsomes using Beckman liquid scintillation counter at 10 e-5 M; conditions: Microsome
Rattus norvegicus [7] = test: Tested for percent enhancement of carrageenan paw edema in rat, administered orally at a dose of one tenth of oral lethal dose in mice; format: functional; outline: as §1
[8] = Toxic score (3) was measured as lethal dose in orally administered mice; format: toxicity, organism-based; conditions: mouse, in vivo, po
Outline: (§2)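 Score derived from mouse oral LD50 (Litchfield–Wilcoxon, four mice per dose), in mg/kg: >1000 = 3; 500-1000 = 2; <500 = 1.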

Rattus norvegicus [9] = species: Rattus norvegicus; test: Tested for inhibition in the rat paw not injected with […].; format: functional; parameters: concentration or dose not given beside the values
Outline: (§3)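 Adjuvant-induced arthritis, female Lewis rats, six per group: M. butyricum in mineral oil (3 mg/mL, 0.1 mL) injected into right hind paw plantar tissue. Daily oral dosing from adjuvant day to day 28, 10 or 5 (mg/kg)/day according to mouse oral LD50 (≥1000 or <1000 mg/kg). Injected and noninjected paw swelling read by mercury-displacement plethysmometry on day 28.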

Rattus norvegicus [10] = species: Rattus norvegicus; test: Tested for inhibition in the rat paw injected with carrageenan.; format: functional; parameters: concentration or dose not given beside the values
[11] = Toxic score was measured as lethal dose in orally administered mice;Values ranges from: 500-1000; format: toxicity, organism-based; conditions: mouse, in vivo, po; outline: as §2
Rattus norvegicus [12] = species: Rattus norvegicus; test: Average percent inhibition (arthritis score=0) of the swelling of both injected and non injected paw was measured; format: functional
Outline: (§4)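 Adjuvant arthritis in inbred female Lewis rats, groups of six, acclimatized 2 weeks. Arthritis induced by injecting 0.1 mL M. butyricum in mineral oil (3 mg/mL) into right hind paw plantar tissue. Oral dosing daily from adjuvant day to day 28: 10 (mg/kg)/day if mouse oral LD50 ≥1000 mg/kg, else 5 (mg/kg)/day. Swelling of injected and noninjected paws measured day 28 by mercury-displacement plethysmometry; mean percent inhibition scored 0–3.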

Rattus norvegicus [13] = species: Rattus norvegicus; test: Tested for enhancement in the rat paw injected with carrageenan.; format: functional
Rattus norvegicus [14] = species: Rattus norvegicus; test: Tested for enhancement in the rat paw not injected with carrageenan.; format: functional
Rattus norvegicus [15] = species: Rattus norvegicus; test: Average percent inhibition (arthritis score=3) of the swelling of both injected and non injected paw was measured; format: functional; outline: as §4
Rattus norvegicus [16] = test: Tested for inhibition at the dose of 5(mg/kg)/day in the rat paw not injected with carrageenan.; format: functional; conditions: in the assay text read “adjuvant” for “carrageenan”; outline: as §3
[17] = Toxic score (1) was measured as lethal dose in orally administered mice; format: toxicity, organism-based; conditions: in vivo, po; outline: as §2
Rattus norvegicus [18] = species: Rattus norvegicus; test: Average percent inhibition (arthritis score)of the swelling of both injected and non injected paw was measured; format: functional; outline: as §4
Rattus norvegicus [19] = species: Rattus norvegicus; test: Average percent inhibition (arthritis score=1) of the swelling of both injected and non injected paw was measured;values ranges from: […]-[…]; format: functional
Rattus norvegicus [20] = species: Rattus norvegicus; test: Average percent inhibition of the swelling of both injected and non injected paw was measured; […]; format: functional
[21] = target: T1, Cyclooxygenase (Bos taurus); test: Tested for Prostaglandin Synthetase inhibition in Bovine seminal vesicle microsomes using Beckman liquid scintillation counter at 10 e-5 M; conditions: Microsome
Rattus norvegicus [22] = test: Minimum effective dose against adjuvant arthritis on prophylactic dosing (peroral administration); format: functional; conditions: po, read-out: MED
Outline: (§5)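 Female Lewis rats given adjuvant arthritis by plantar M. butyricum in mineral oil. Oral daily dosing either from adjuvant day to day 28 (continuous), day 16 to day 28 (therapeutic), or day 5 pre- to day 5 postadjuvant (prophylactic). MED: lowest dose producing significant (p < 0.05) inhibition of noninjected paw swelling on day 28, by plethysmometry.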

Rattus norvegicus [23] = test: Effective dose against analgesic activity (peroral administration); format: functional; conditions: po
Rattus norvegicus [24] = test: Effective dose against gastroulcerogenic activity (peroral administration); format: functional; conditions: po
Outline: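 Groups of six Sprague-Dawley rats given oral doses once daily for 3 days; inner stomach surface examined for lesions 24 h after last dose. ED50 is the dose giving macroscopically visible lesions in 50% of rats.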

Rattus norvegicus [25] = test: Effective dose against carrageenan edema(peroral administration); format: functional; conditions: po
Outline: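 Sprague-Dawley rats fasted 18 h, dosed orally in 0.5% carboxymethylcellulose suspension 1 h before 0.1 mL of 1% carrageenan into right hind paw plantar tissue. Paw swelling in treated versus control rats measured 3 h post-carrageenan by mercury-displacement plethysmometry; ED50 given in mg/kg po.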

Rattus norvegicus [26] = test: Effective dose against nystatin edema(peroral administration); format: functional; conditions: po
Rattus norvegicus [27] = test: Tested for percent inhibition of carrageenan paw edema in rat, administered orally at a dose of one tenth of oral lethal dose in mice; format: functional
Outline: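 Sprague-Dawley rats fasted 18 h; compound suspended in 0.5% carboxymethylcellulose, given orally 1 h before 0.1 mL of 1% carrageenan suspension injected into the plantar tissue of the right hind paw. Paw swelling measured by mercury-displacement plethysmometry 3 h after carrageenan, treated versus controls. Mouse oral LD50 was from the Litchfield-Wilcoxon method with four mice per dose.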

Rattus norvegicus [28] = test: Minimum effective dose against adjuvant arthritis on therapeutic dosing (peroral administration); format: functional; conditions: po, read-out: MED; outline: as §5
Rattus norvegicus [29] = test: Minimum effective dose against adjuvant arthritis on administration); format: functional; conditions: read-out: MED; outline: as §5
Rattus norvegicus [30] = species: Rattus norvegicus; test: Minimum effective dose is the lowest dose preventing any futher increase in body temperature; format: functional; conditions: read-out: MED
Outline: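 Antipyretic test, oral dosing; MED defined as the lowest dose preventing any further increase of body temperature.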

| SMILES | LD50 [2] [mg/kg] | Inhibition (Rattus norvegicus [3]) [%] | Total score (Rattus norvegicus [4]) | inhibition [6] [%] | LD50 [8] [mg/kg] | Inhibition (Rattus norvegicus [9]) [%] | Inhibition (Rattus norvegicus [10]) [%] | other results |
| --- | --- | --- | --- | --- | --- | --- | --- | --- |
| CCCCCCCCCC/N=C(\Nc1nccs1)Nc1cc(C)nc2ccccc12 | > 1000 | 4 |  |  |  |  |  | inhibition [1]: 4.5% |
| CCOC(=O)c1csc(/N=C(\Nc2cc(C)nc3ccccc23)NC2CCCCC2)n1 | > 1000 |  | 7 | 89.8 | > 1000 | 24 | 4 | Inhibition (Rattus norvegicus [5]): 29%; Enhancement (Rattus norvegicus [7]): 1% |
| CCOc1cc(N/C(=N/C(C)(C)C)Nc2nccs2)c2ccccc2n1 | 800 | 39 | 6 | 88.9 |  | 13 | 8 | LD50 [11]: 1000 mg/kg; Inhibition (Rattus norvegicus [12]): <10% |
| CCOC(=O)c1cnc(/N=C(\Nc2cc(C)nc3ccccc23)NC2CCCCC2)s1 | > 1000 |  |  | 15.6 |  |  |  | Enhancement (Rattus norvegicus [7]): 16% |
| Cc1cc(N/C(=N/C2CCCCC2)Nc2nc3ccccc3s2)c2ccccc2n1 | > 1000 | 1 | 6 | 76.1 | > 1000 |  |  | Inhibition (Rattus norvegicus [12]): <10%; Enhancement (Rattus norvegicus [13]): 7%; Enhancement (Rattus norvegicus [14]): 4% |
| Cc1ccc2nc(C)cc(N/C(=N/C3CCCCC3)Nc3nccs3)c2c1 | > 1000 | 65 | 6 | 0.6 | > 1000 | 0 |  | Inhibition (Rattus norvegicus [12]): <10%; Enhancement (Rattus norvegicus [13]): 21% |
| Cc1cc(N/C(=N\C(C)(C)C)Nc2nccs2)c2ccccc2n1 | 200 | 34 | 8 | 100 |  |  |  | Inhibition (Rattus norvegicus [15]): >=50%; Inhibition (Rattus norvegicus [16]): 60%; LD50 [17]: < 500 mg/kg |
| CC(C)(C)/N=C(/Nc1nccs1)Nc1cccc2ccccc12 | > 1000 |  |  | 6.9 |  |  |  | Enhancement (Rattus norvegicus [7]): 19% |
| CC(C)(C)/N=C(\Nc1nccs1)Nc1cc(C(F)(F)F)nc2ccccc12 | > 1000 | 28 | 7 | 75.4 | > 1000 | 2 |  | Inhibition (Rattus norvegicus [12]): <10%; Enhancement (Rattus norvegicus [13]): 6% |
| Cc1cc(N/C(=N/C2(C)CCCC2)Nc2nccs2)c2ccccc2n1 | 600 | 46 | 7 | 100 |  |  |  |  |
| CC(C)(C)/N=C(\Nc1ccc2ccccc2c1)Nc1nccs1 | > 1000 |  |  | 1.7 |  |  |  | Enhancement (Rattus norvegicus [7]): 17% |
| CCC(C)(C)/N=C(/Nc1nccs1)Nc1cc(C)nc2ccccc12 | 400 | 53 | 9 | 100 |  | 55 | 59 | Inhibition (Rattus norvegicus [18]): >=50%; LD50 [17]: < 500 mg/kg |
| CC(C)(C)/N=C(/Nc1nccs1)Nc1cccnc1Cl | > 1000 | 19 |  |  |  |  |  | inhibition [1]: 10.1% |
| Cc1cc(N/C(=N/C(C)(C)C)NC2NC=CS2)c2ccccc2n1 (configuration not stated) | 200 | 41 |  |  |  |  |  | inhibition [1]: 1.3% |
| Cc1cc(N/C(=N/C2CCCCC2)Nc2nc(C)c(C)s2)c2ccccc2n1 | > 1000 | 54 | 8 | 87.9 | > 1000 |  | 7 | Inhibition (Rattus norvegicus [18]): <10%; Enhancement (Rattus norvegicus [14]): 63% |
| CCCC/N=C(/Nc1nccs1)Nc1cc(C)nc2ccccc12 | 800 | 89 | 6 | 0.6 |  |  |  | Inhibition (Rattus norvegicus [16]): 34%; Inhibition (Rattus norvegicus [19]): 29% |
| CC(C)(C)/N=C(\Nc1nccs1)Nc1ccnc2cc(Cl)ccc12 | > 1000 | 61 | 7 | 5.5 | > 1000 | 8 | 26 |  |
| Cc1csc(/N=C(\Nc2cc(C)nc3ccccc23)NC(C)(C)C)n1 | 600 | 31 | 9 | 95.1 | > 1000 | 59 | 53 | Inhibition (Rattus norvegicus [15]): >=50% |
| Cc1cc(N/C(=N\CC(C)(C)C)Nc2nccs2)c2ccccc2n1 | 600 | 66 | 7 | 31.1 |  | 29 | 31 | Inhibition (Rattus norvegicus [19]): 29% |
| CCCCC/N=C(\Nc1nccs1)Nc1cc(C)nc2ccccc12 | 400 | 62 | 7 | -37 | > 1000 |  | 19 | Enhancement (Rattus norvegicus [14]): 4%; Inhibition (Rattus norvegicus [19]): 29% |
| Cc1cc(N/C(=N/C2CCCCCCC2)Nc2nccs2)c2ccccc2n1 | > 1000 | 62 | 9 | 55.1 | > 1000 |  | 21 | Inhibition (Rattus norvegicus [5]): 29%; Enhancement (Rattus norvegicus [14]): 8% |
| Cc1cc(N/C(=N/C2CCCCC2)Nc2nc3ccccc3[nH]2)c2ccccc2n1 | > 1000 |  |  | 7.2 |  |  |  | Enhancement (Rattus norvegicus [7]): 13% |
| Cc1cc(N/C(=N/C(C)(C)C)Nn2cnnc2)c2ccccc2n1 | > 1000 |  |  |  |  |  |  | Enhancement (Rattus norvegicus [7]): 9% |
| Cc1cc(N/C(=N/c2ccccc2)Nc2nccs2)c2ccccc2n1 | > 1000 | 59 | 10 | 83.8 | > 1000 | 47 | 46 | Inhibition (Rattus norvegicus [20]): 49% |
| Cc1cc(N/C(=N/C(C)(C)C)Nc2cccs2)c2ccccc2n1 | > 1000 | 73 | 8 | 37.2 | > 1000 | 26 | 16 | Inhibition (Rattus norvegicus [20]): 29% |
| CCOC(=O)c1csc(/N=C(\Nc2cc(C)nc3ccccc23)NC(C)(C)C)n1 | > 1000 |  |  | 71.8 |  |  |  | Enhancement (Rattus norvegicus [7]): 36% |
| Cc1cc(N/C(=N/C2CCCCC2)NC2NC=CS2)c2ccccc2n1 (configuration not stated) | > 1000 | 33 |  |  |  |  |  | inhibition [21]: 12.6% |
| COc1ccc2c(c1)c(CC(=O)O)c(C)n2C(=O)c1ccc(Cl)cc1 [INDOMETHACIN] | 24.3 |  |  |  |  |  |  | minimal effective dose (Rattus norvegicus [22]): 2 mg/kg; ED50 (Rattus norvegicus [23]): 6.5 mg/kg; ED50 (Rattus norvegicus [24]): 4.6 mg/kg; ED50 (Rattus norvegicus [25]): 3.5 mg/kg; ED50 (Rattus norvegicus [26]): > 6 mg/kg; LD50 (Rattus norvegicus [27]): 12 mg/kg; minimal effective dose (Rattus norvegicus [28]): < 1 mg/kg; minimal effective dose (Rattus norvegicus [29]): 1 mg/kg; minimal effective dose (Rattus norvegicus [30]): 1.6 mg/kg |
| Cc1cc(N/C(=N/c2ccccc2C)Nc2nccs2)c2ccccc2n1 | > 1000 | 53 |  | 14.8 |  |  |  |  |
| CC(C)(C)/N=C(\Nc1ccccc1)Nc1nccs1 | > 1000 | 24 |  | 6.4 |  |  |  |  |

From ChEMBL document CHEMBL1121519, “Basic antiinflammatory compounds. N,N',N''-Trisubstituted guanidines” (J Med Chem, 1980)
